Measured values: ChEMBL document CHEMBL1125672, “2-acetylpyridine thiosemicarbazones. 13. Derivatives with antifilarial activity” (1991)

Key:
[1] = system: Brugia pahangi; assay: anti-filarial Activity was measured against Brugia pahangi in jirds at 12.5 mg/kg/day(5 days) dose; assay type: functional
Procedure, shortened: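 Jirds with established B. pahangi or A. viteae infections were given drug once daily for 5 days by subcutaneous injection, at the maximum tolerated dose and, where supply allowed, graded lower doses. Tolerance was first checked in noninfected jirds with a single 200 mg/kg oral or subcutaneous dose, watching 72 h for excessive weight loss or death. Macrofilarial suppression was the read-out.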

[2] = system: Onchocerca volvulus; assay: Colorimetric quantification of male Onchocerca volvulus viability, expressed as % inhibition of formazan formation at 3.1*10e-6 M conc. by using tetrazolium Dye MTT assay; assay type: functional
Procedure, shortened: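 Male O. volvulus dissected from human nodules within 24 h (kept in medium on ice), cultured without feeder cells in medium with 10% serum; drug from DMSO stock. MTT after 96 h: single worm, 0.5 mg/mL MTT, 30 min at 36.5 °C, formazan dissolved in DMSO 1 h at room temperature, absorbance 490 nm against DMSO blank.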

[3] = system: Onchocerca gutturosa; assay: Colorimetric quantification of male Onchocerca gutturosa viability, expressed as % inhibition of formazan formation at 5*10e-5 M conc. by using tetrazolium Dye MTT assay; assay type: functional
Procedure, shortened: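 Single intact male O. gutturosa, cultured with LLCMK2 feeder cells in MEM + 10% heat-inactivated FCS (5% CO2), drug added from DMSO (≤0.016% DMSO in controls). MTT read after 168 h: worm in 0.5 mg/mL MTT, 30 min at 36.5 °C, formazan solubilized in DMSO 1 h at room temperature, absorbance 490 nm vs DMSO blank.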

[4] = system: Onchocerca gutturosa; assay: Mean motility score for treated Onchocerca gutturosa involving LLCMK2 feeder cells at a concentration of 5*10e-5 M at 1 h; assay type: functional
Procedure, shortened: (§1)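 Single male O. gutturosa worms (obtained following abattoir slaughter) per well in Eagle's MEM with 10% heat-inactivated fetal calf serum, penicillin, streptomycin, amphotericin B and bicarbonate, over LLCMK2 feeder cells, 5% CO2 in air. Drug dissolved in DMSO; controls received matched DMSO ≤0.016%. Motility scored 0 (immotile) to 10 (maximum control activity) every 30 min to 4.5 h, then days 1, 2, 3, 4, 7.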

[5] = system: Onchocerca gutturosa; assay: Mean motility score for treated Onchocerca gutturosa involving LLCMK2 feeder cells at a concentration of 5*10e-5 M at 1.5 h; assay type: functional; procedure, shortened: as §1
[6] = system: Onchocerca gutturosa; assay: Mean motility score for treated Onchocerca gutturosa involving LLCMK2 feeder cells at a concentration of 5*10e-5 M at 2 h; assay type: functional; procedure, shortened: as §1
[7] = system: Onchocerca gutturosa; assay: Mean motility score for treated Onchocerca gutturosa involving LLCMK2 feeder cells at a concentration of 5*10e-5 M at 2.5 h; assay type: functional; procedure, shortened: as §1
[8] = system: Onchocerca gutturosa; assay: Mean motility score for treated Onchocerca gutturosa involving LLCMK2 feeder cells at a concentration of 5*10e-5 M at 24 h; assay type: functional; procedure, shortened: as §1
[9] = system: Onchocerca gutturosa; assay: Mean motility score for treated Onchocerca gutturosa involving LLCMK2 feeder cells at a concentration of 5*10e-5 M at 3.5 h; assay type: functional; procedure, shortened: as §1
[10] = system: Onchocerca gutturosa; assay: Mean motility score for treated Onchocerca gutturosa involving LLCMK2 feeder cells at a concentration of 5*10e-5 M at 4.5 h; assay type: functional; procedure, shortened: as §1
[11] = system: Onchocerca gutturosa; assay: Mean motility score for treated Onchocerca gutturosa involving LLCMK2 feeder cells at a concentration of 5*10e-5 M at 48 h; assay type: functional
Procedure, shortened: (§2)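 Single male O. gutturosa worms per well in Eagle's MEM with 10% heat-inactivated fetal calf serum, antibiotics and bicarbonate, over LLCMK2 feeder cells, 5% CO2 in air. Test chemical dissolved in DMSO and diluted into medium; control wells got matched DMSO not exceeding 0.016%. Motility scored 0 (immotile) to 10 (maximum control motility) every 30 min for 4.5 h, then at 1, 2, 3, 4 and 7 days.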

[12] = system: Onchocerca gutturosa; assay: Mean motility score for treated Onchocerca gutturosa involving LLCMK2 feeder cells at a concentration of 5*10e-5 M at 72 h; assay type: functional; procedure, shortened: as §2
[13] = system: Onchocerca gutturosa; assay: Mean motility score for treated Onchocerca gutturosa involving LLCMK2 feeder cells at a concentration of 5*10e-5 M at 96 h; assay type: functional; procedure, shortened: as §2
[14] = system: Onchocerca gutturosa; assay: Mean motility score for treated Onchocerca gutturosa involving LLCMK2 feeder cells at a concentration of 3.05*10e-9 M at 3 h; assay type: functional; procedure, shortened: as §1
[15] = system: Onchocerca gutturosa; assay: Mean motility score for treated Onchocerca gutturosa involving LLCMK2 feeder cells at a concentration of 3.05*10e-9 M at 4 h; assay type: functional; procedure, shortened: as §1
[16] = system: Onchocerca gutturosa; assay: Mean motility score for treated Onchocerca gutturosa involving LLCMK2 feeder cells at a concentration of 3.05*10e-9 M at 48 h; assay type: functional; procedure, shortened: as §1
[17] = system: Onchocerca gutturosa; assay: Mean motility score for treated Onchocerca gutturosa involving LLCMK2 feeder cells at a concentration of 3.05*10e-9 M at 72 h; assay type: functional; procedure, shortened: as §1
[18] = system: Onchocerca gutturosa; assay: Mean motility score for treated Onchocerca gutturosa involving LLCMK2 feeder cells at a concentration of 3.05*10e-9 M at 96 h; assay type: functional; procedure, shortened: as §1
[19] = system: Onchocerca gutturosa; assay: Mean motility score for treated Onchocerca gutturosa involving LLCMK2 feeder cells at a concentration of 3.05*10e-9 M at 4.5 h; assay type: functional; procedure, shortened: as §1
[20] = system: Onchocerca volvulus; assay: Mean motility score for treated Onchocerca volvulus excluding LLCMK2 feeder cells at a concentration of 5*10e-5 M at 1 h
[21] = system: Onchocerca volvulus; assay: Mean motility score for treated Onchocerca volvulus excluding LLCMK2 feeder cells at a concentration of 5*10e-5 M at 2 h
[22] = system: Onchocerca volvulus; assay: Mean motility score for treated Onchocerca volvulus excluding LLCMK2 feeder cells at a concentration of 5*10e-5 M at 24 h
[23] = system: Onchocerca volvulus; assay: Mean motility score for treated Onchocerca volvulus excluding LLCMK2 feeder cells at a concentration of 5*10e-5 M at 48 h
[24] = system: Onchocerca volvulus; assay: Mean motility score for treated Onchocerca volvulus excluding LLCMK2 feeder cells at a concentration of 5*10e-5 M at 72 h
[25] = system: Onchocerca volvulus; assay: Mean motility score for treated Onchocerca volvulus excluding LLCMK2 feeder cells at a concentration of 5*10e-5 M at 96 h
[26] = system: Onchocerca volvulus; assay: Mean motility score for treated Onchocerca volvulus excluding LLCMK2 feeder cells at a concentration of 5*10e-5 M at 1.5 h
[27] = system: Onchocerca volvulus; assay: Mean motility score for treated Onchocerca volvulus excluding LLCMK2 feeder cells at a concentration of 3.1*10e-6 M at 1 h
[28] = system: Onchocerca volvulus; assay: Mean motility score for treated Onchocerca volvulus excluding LLCMK2 feeder cells at a concentration of 3.1*10e-6 M at 48 h
[29] = system: Onchocerca volvulus; assay: Mean motility score for treated Onchocerca volvulus excluding LLCMK2 feeder cells at a concentration of 3.1*10e-6 M at 96 h
[30] = system: Onchocerca volvulus; assay: Mean motility score for treated Onchocerca volvulus excluding LLCMK2 feeder cells at a concentration of 3.1*10e-6 M at 24 h

Row | Structure (SMILES) | Suppression [1] | Inhibition [2] | Inhibition [3] | Motility [4] | Motility [5] | Motility [6] | Motility [7] | Motility [8] | Motility [9] | Motility [10] | Motility [11] | Motility [12] | Motility [13] | Motility [14] | Motility [15] | Motility [16] | Motility [17] | Motility [18] | Motility [19] | Motility [20] | also measured
1 | C/C(=N\NC(=S)N1CCCCCC1)c1ccccn1 | 100% | 39.6% | 90.3% | 4.8 | 4.8 | 4.8 | 3.8 | 0 | 2.3 | 1.8 | 0 | 0 | 0 | 8.8 | 7.8 | 6.8 | 6 | 5.5 | 9.5 | 8.4 | Motility [21]: 8; Motility [22]: 1.6; Motility [23]: 1; Motility [24]: 1; Motility [25]: 0.3; Motility [26]: 8; Motility [27]: 6.6; Motility [28]: 0.6; Motility [29]: 0; Motility [30]: 3.4
2 | C/C(=N\NC(S)=Nc1ccccc1N)c1ccccn1 | 16% | 65.3% | 72.9% | 10 | 9.5 | 8.5 | 9.5 | 9.5 | 9.5 | 9.5 | 8.3 | 1.6 | 1.5 | 7.5 | 5.8 | 6.3 | 7.5 | 6.8 | 7.5 | 5 | Motility [21]: 6; Motility [22]: 4.4; Motility [23]: 3.6; Motility [24]: 2.4; Motility [25]: 0.6; Motility [26]: 4.4; Motility [27]: 5; Motility [28]: 2; Motility [29]: 0.4; Motility [30]: 1.6
